Assay outcomes from PubChem.
Hits are enriched below; roughly 0.84% of the tested compounds scored in any of these assays.
Tn7 DDE FP = inhibitors of Tn7 peptide binding to human fibrin DD(E); P02675; FP displacement of FITC-Tn7 peptide from fibrin DD(E); 0% = median of compound wells per plate; inhibition, % at 8.3 µM; 0.13% of 370,000 active;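 active = inhibition above the mean of compounds falling within the control limits plus 3 SD of them, cut at about 14% in these data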;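 note: 0% = plate median of compound wells and 100% = 10 µM Aha-Tn7 peptide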
Target sequence (P02675 whole entry, looked up): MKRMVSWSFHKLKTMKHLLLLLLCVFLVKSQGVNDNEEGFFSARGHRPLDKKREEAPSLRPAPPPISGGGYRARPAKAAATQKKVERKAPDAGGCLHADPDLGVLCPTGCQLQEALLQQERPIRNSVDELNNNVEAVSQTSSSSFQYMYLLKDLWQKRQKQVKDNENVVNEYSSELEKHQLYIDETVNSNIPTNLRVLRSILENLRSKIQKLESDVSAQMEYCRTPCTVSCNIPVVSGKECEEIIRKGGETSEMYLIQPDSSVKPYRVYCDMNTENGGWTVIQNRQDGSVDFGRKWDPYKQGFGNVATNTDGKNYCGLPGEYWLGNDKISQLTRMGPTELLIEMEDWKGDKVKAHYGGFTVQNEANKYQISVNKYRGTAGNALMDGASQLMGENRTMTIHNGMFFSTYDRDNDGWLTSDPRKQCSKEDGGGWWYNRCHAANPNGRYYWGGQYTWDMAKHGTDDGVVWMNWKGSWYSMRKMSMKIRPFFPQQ
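system = human fibrin DD(E) protein | quantity = DD(E) 2 µM final | medium = Tris/NaCl/CaCl2 buffer, pH 7.8 | also added = labelled Tn7 tracer, 0.1 µM | compound dosing = single point at 8.3 µM | timing = compound with protein 10 min, then 3 h after probe, room temperature | signal = FP measurement | benchmarks = Aha-Tn7 high control | repeats = one replicate per compound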
SKN-1 block = blocks SKN-1 activity in C. elegans; 0.49% of 360,000 active; C. elegans VP596 Pgst-4::GFP/RFP ratio, acrylamide-induced, 24 h; inhibition, % at 21.8 µM;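 active = interference check ratio from 0.5 to 1.5 plus GFP to RFP signal ratio inhibition reaching or exceeding a fixed threshold, cut at about 30% in these data, passing the limit was not always enough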
Tn6 DDE FP = disrupts Tn6 cyclic peptide binding to fibrin D-Dimer-E complex. P02675. Fibrin DD(E) TRITC-Tn6 fluorescence polarization displacement. inhibition, % at 8.3 µM. 0.21% of 370,000 active;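 active = inhibition above a per-campaign cutoff: mean of compounds within control limits plus 3 SD, cut at about 15% in these data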;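 note: 0% = median of all compound wells on the plate and 100% = blocking peptide control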
MT1-MMP act inh = inhibitors of human MT1-MMP activation. GFP/RFP ratio change, % at 20 µM. HT1080 RFP-PRO-GFP cells, GFP/RFP ratio fluorescence, overnight; percent of plate control window, DMSO zero. 0.061% of 360,000 active. P50281;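 active = GFP/RFP ratio change of at least 30% with cell ATP level not reduced by more than half and red fluorescence within 50% of control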
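Test system: HT1080 RFP-PRO-GFP cells; Benchmarks: DMSO and RFP-L50D-GFP cell wells; Timing: cells overnight before dosing, compound overnight, 37 °C, 5% CO2; Compound: one 20 µM compound dose with 1% DMSO; Read-out: GFP/RFP fluorescence ratio.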
DDE Tn6 FP ctr = counter-screen hit for Tn6 peptide-fibrin DD(E) binding disruption | shares compounds with Tn6 DDE FP | TRITC-Tn6 fluorescence polarization displacement; 0% = median of compound wells, not DMSO | inhibition, % at 8.3 µM | 2% of 680 active | AID 720621;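 active = inhibition above the mean of test compounds lying between the control limits plus 3 SD of those, cut at about 14% in these data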;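 note: 0% = median of compound wells and 100% = wells with Aha-Tn7 blocking peptide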
Tn6 DDE conf = DD(E)-Tn6 binding inhibition, FP confirmation; shares compounds with Tn6 DDE FP; FP displacement of TRITC-Tn6 peptide from DD(E); 0% = per-plate median of test wells; inhibition, % at 8.3 µM; 10% of 680 active;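 active = inhibition above the mean of compounds lying within the control limits plus 3 SD, cut at about 16% in these data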;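 note: 100% = high control wells holding a competing inhibitor peptide at 10 µM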
* hit, by the source's call; nt = no result given; + = active, no number.

SMILES	Tn7 DDE FP	SKN-1 block	Tn6 DDE FP	MT1-MMP act inh	DDE Tn6 FP ctr	Tn6 DDE conf
Cc1nc2ccc(N)cc2s1	-2	8	15*	0	-5	-9
O=C1/C(=C/c2cccc([N+](=O)[O-])c2)CSc2ccc(Cl)cc21	-1	-7	3	-7	nt	nt
Fc1cc(Cl)c(OCc2noc(-c3ccsc3)n2)c(Cl)c1	-3	-15	2	0	nt	nt
O=C(OC12CCCN(C1)/C(=C/c1ccc(Cl)cc1)C2)C1CCCC1 (stereo not given)	2	nt	-4	nt	nt	nt
O=C(NCCNS(=O)(=O)c1ccc(C(F)(F)F)cc1)N1CCOCC1	0	7	1	0	nt	nt
O=C(Nc1ccnc(-c2cccnc2)n1)c1cccc(Cl)c1Cl	0	-3	-4	-1	nt	nt
COc1cccc(NC(=O)c2ccccc2N2C(=O)C3C4C=CC(C4)C3C2=O)c1 (stereo not given)	2	-7	16*	0	-2	-4
O=C(NCCc1c[nH]c2ccccc12)OCc1cn(Cc2cccc(C(F)(F)F)c2)nn1	-7	nt	-3	nt	nt	nt
CC(=O)N1CCN(C(=O)CCNS(=O)(=O)c2ccc(Br)cc2)CC1	0	10	18*	0	0	-4
CCC(C)c1ccccc1NC(=O)CN1CCN(C/C=C/c2ccccc2)CC1 (stereo not given)	-4	-13	16*	0	-5	-6
CC(C)C1OC2(C)OC(=N)C1(C#N)C(C#N)(C#N)C2c1ccccc1 (stereo not given)	9	42	20*	-11	-3	2
CCOC(=O)Cc1cc(-c2ccc(O)cc2)nc2ccc3ccccc3c12	-5	-1	-12	6	nt	nt
COc1ccc(CCN2CC(C(=O)OCC(=O)c3c(N)n(CC(C)C)c(=O)n(C)c3=O)CC2=O)cc1OC (stereo not given)	1	-5	44*	-5	4	-4
CSc1ccc(S(=O)(=O)N2CC(=O)Nc3ccccc32)cc1	-6	6	16*	0	4	4
COc1cccc(C(=O)Nc2ccccc2F)c1	-5	14	0	-3	nt	nt
Cc1c(Cl)cccc1NC(=O)CCC(=O)NNC(=O)c1ccccc1Cl	0	-7	1	4	nt	nt
COc1ccc(NC(=O)CC(C)(C)C)c([N+](=O)[O-])c1	5	10	16*	2	5	2
CCCOc1ccc(N2C(=O)CC(N(CCc3ccccc3)C(=O)c3ccccc3)C2=O)cc1 (stereo not given)	-4	-1	0	0	nt	nt
CC(=O)Nc1ccc2c(c1)C(C)(C)C(C)N2C (stereo not given)	-5	nt	22*	nt	2	7
Cc1nc(-c2ccc(S(=O)(=O)Oc3ccc(Cl)cc3Cl)s2)cs1	0	-9	-4	3	nt	nt
Cc1ccc(C)c(Cn2nnc3c(=O)[nH]c(C4CCN(S(=O)(=O)c5ccc(S(=O)(=O)NC6CC6)cc5)CC4)nc32)c1	-2	13	18*	-2	6	6
Cc1ccc(-c2cc(C(=O)NNC(=O)c3csc(N4CCOCC4)n3)c3ccccc3n2)cc1	-2	-19	0	3	nt	nt
O=S(=O)(c1ccccc1)c1cnn(-c2ccccc2)c1-c1ccc(Cl)cc1	4	1	16*	1	3	-6
COc1cc(N)c2ncccc2c1Br	6	24	19*	0	1	-1
O=C(COC(=O)CC1CC2CCC1C2)NC(=O)NCc1ccco1 (stereo not given)	1	-14	20*	4	1	-5
SMILES	Tn7 DDE FP	SKN-1 block	Tn6 DDE FP	MT1-MMP act inh	DDE Tn6 FP ctr	Tn6 DDE conf
CCN1/C(=C/C=C/c2oc3ccc(-c4ccccc4)cc3[n+]2CC)Oc2ccc(-c3ccccc3)cc21	-6	55	+	-46	53*	93*
COc1ccccc1-c1sc2ccccc2c1-c1ccc(O)cc1	-8	1	-6	2	nt	nt
Cc1ccc(S(=O)(=O)NCc2ccc3c(c2)cc(C)n3C)cc1	-7	50	71*	40	4	-1
CCOc1ccc(-n2c(SCC(=O)c3ccc4ccccc4c3)nnc2-c2ccco2)cc1	-3	nt	-5	nt	nt	nt
COc1ccc(S(=O)(=O)Nc2ccc3c(c2)C(=O)N([C@H](C)CO)C[C@H](C)[C@@H](CN(C)S(=O)(=O)c2cn(C)cn2)OCCCC[C@H](C)O3)cc1	0	4	2	1	nt	nt
N=c1c(C(=O)NC2CCCC2)cc2c(=O)n3ccccc3nc2n1CCN1CCOCC1	-1	-32	16*	6	0	-2
O=C(NCc1ccc(Cl)cc1)C1CCC(CNc2c(N3CCCCC3)c(=O)c2=O)CC1 (stereo not given)	-8	3	16*	3	8	4
CCOc1ccc(S(=O)(=O)NCCC(=O)NCCOc2ccccc2OC)cc1	0	16	22*	-2	1	2
CCN(CC)CCCNC(=O)c1cc(Nc2ccc(OC)cc2)nc2ccccc12	0	-2	0	-1	nt	nt
O=C(O)c1cncc(C#CCC2CCCCC2)c1	-1	0	0	-2	nt	nt
Cc1cc(C)n(CC(O)Cn2c(C)c(C)c3ccccc32)n1 (stereo not given)	3	63*	19*	2	-2	1
O=C(c1ccc2oc(CCc3ccccc3)nc2c1)N1CC[C@H](O)C1	1	-11	-6	2	nt	nt
COc1ccc(NC(=O)C(=O)N/N=C/c2cccnc2)c(OC)c1	8	-4	16*	3	2	-3
CCn1nc(C)c(CCC(=O)O)c1C	11	1	0	6	nt	nt
CNc1ccc2c3c(cccc13)C(=O)N(C)C2=O	-6	0	47*	-79	53*	43*
O=C1C=CC(=O)c2c(O)c(N3CCN(CCO)CC3)c(Cl)c(O)c21	-6	32	40*	-6	-4	9
COc1ccc(C(=O)N2CCN(c3nc4cc(C)cc(C)c4cc3C#N)CC2)cc1	7	-4	2	-2	nt	nt
COc1ccc(-c2ccc(C#N)c(SCC(=O)Nc3sc4c(c3C#N)CCC4)n2)cc1	1	33	6	-84	nt	nt
CC(C)c1ccc(NC(=O)C2CC(=O)N(C3CCCC3)C2)cc1 (stereo not given)	6	-8	-5	-1	nt	nt
Cc1ccc2c(c1)N(Cc1ccccn1)C(=O)C(C)O2 (stereo not given)	5	28	17*	6	-5	-9
